According to ChEMBL document CHEMBL1955718, “Discovery of new orally effective analgesic and anti-inflammatory hybrid furoxanyl N-acylhydrazone derivatives” (Bioorg Med Chem, 2012):

Assays:
[1] = Cytotoxicity against mouse […] cells after 48 hrs by MTT assay; assay type: cell-based
Procedure, shortened: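 J774 macrophages in DMEM (4 mM L-glutamine, 10% heat-inactivated FBS) were seeded at 1 × 10^5 cells/well and grown for 48 h at 37 °C, 5% CO2. They were then exposed to compounds at 25–400 µM for 48 h. MTT (0.1 mg/mL final) was added for 3 h, formazan was dissolved in DMSO/glycine buffer pH 10.5, and absorbance was read at 560 nm to give an IC50.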

HT-29 [2] = test: Inhibition of NF-kappaB activation expressed in human HT-29 cells assessed as inhibition of TNFalpha-stimulated IL8 release at 25 uM after 24 hrs by flow cytometric analysis relative to control; assay type: cell-based
Procedure, shortened: (§1)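 Reporter HT-29-NF-κB-hrGFP cells pretreated 2 h with compound (DMSO <0.5%) at the highest concentration with 100% survival, then stimulated with TNF-α (3 ng/mL final) for 18–24 h at 37 °C. IL-8 in clarified supernatant measured by flow cytometric bead assay (500 events). Expressed as % of TNF-α/DMSO control ± SD; thalidomide as reference.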

[3] = Inhibition of soybean lipoxygenase using arachidonic acid as substrate; design: species or system Glycine max
Procedure, shortened: (§2)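 Soybean 15-lipoxygenase kit assay, arachidonic acid substrate, H2O2 as lipoxygenating agent in 0.1 M Tris-HCl pH 7.4. Single-point screen at 50 µM. IC50 found by varying concentration over 10–100 µM. Quercetin at 4 µM as positive control; duplicate means; Student t-test.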

Glycine max [4] = test: Inhibition of soybean lipoxygenase using arachidonic acid as substrate at 50 uM; procedure, shortened: as §2
HT-29 [5] = test: Inhibition of TNF-alpha-induced NFkappaB activation expressed in human HT-29 cells coexpressing hrGFP at 25 uM after 24 hrs by propidium iodide staining-based flow cytometric analysis relative to control; assay type: cell-based
Procedure, shortened: (§3)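 HT-29 cells stably expressing NF-κB-driven hrGFP given compound (DMSO <0.5%) for 2 h at the maximum non-cytotoxic concentration, then TNF-α at 3 ng/mL final for 18–24 h. Cells trypsinised and stained with propidium iodide; 5000 events gated on FSC/SSC. The %GFP-positive among PI-excluding live cells is normalised to TNF-α/DMSO control, ± SD.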

HT-29 [6] = test: Pro-inflammatory activity in NFkappaB-GFP transfected human HT-29 cells at 25 to 400 uM after 24 hrs by propidium iodide staining-based flow cytometric analysis; assay type: ADME, cell-based; conditions: ht-29, 24 h
Procedure, shortened: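 Reporter HT-29-NF-κB-hrGFP cells given compound alone, without TNF-α, for 18–24 h at 37 °C after the same 2 h pre-incubation. GFP-positive live (propidium iodide-excluding) cells counted by flow cytometry; IL-8 in supernatant measured by bead-based flow cytometry.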

[7] = Cytotoxicity against human HT-29 cells expressing NF-kappaB-hrGFP assessed as highest non-cytotoxic dose for 100% cell survival after 24 hrs by MTT assay; assay type: cell-based; conditions: read-out: Activity
Procedure, shortened: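 HT-29 cells stably carrying pNF-κB-hrGFP, seeded at 0.5 × 10^6/mL in DMEM with 10% FBS, grown 24 h at 37 °C, 5% CO2. Compounds added in DMSO (<0.5% v/v final) at 12.5–400 µM for 24 h. Viability by MTT reduction (2 h), formazan dissolved in DMSO/glycine buffer, read at 560 nm.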

[8] = Solubility of the compound in soybean lipoxygenase assay buffer at pH 7.4 at >50 uM; assay type: physicochemical
HT-29 [9] = test: Inhibition of TNFalpha-induced NF-kappaB activation expressed in human HT-29 cells coexpressing hrGFP at 100 uM after 24 hrs by propidium iodide staining-based flow cytometric analysis relative to control; assay type: cell-based; procedure, shortened: as §3
HT-29 [10] = test: Inhibition of TNFalpha-induced NF-kappaB activation expressed in human HT-29 cells coexpressing hrGFP at 200 uM after 24 hrs by propidium iodide staining-based flow cytometric analysis relative to control; assay type: cell-based; procedure, shortened: as §3
HT-29 [11] = test: Inhibition of NF-kappaB activation expressed in human HT-29 cells assessed as inhibition of TNFalpha-stimulated IL8 release at 100 uM after 24 hrs by flow cytometric analysis relative to control; assay type: cell-based; procedure, shortened: as §1
Glycine max [12] = test: Inhibition of soybean lipoxygenase using arachidonic acid as substrate at 4 uM
Procedure, shortened: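 Soybean lipoxygenase-15 screening kit with arachidonic acid as substrate and H2O2 as lipoxygenating agent in 0.1 M Tris-HCl, pH 7.4. Values are % inhibition, means of duplicate determinations, Student t-test.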

With `O=C(N/N=C/c1c(-c2ccccc2)no[n+]1[O-])c1cccnc1` the IC50 [1] was 195 µM, the inhibition (HT-29 [2]) was 138% and the IC50 [3] was > 100 µM. The inhibition (Glycine max [4]) was 14%, the inhibition (HT-29 [5]) was 114% and the Activity (HT-29 [6]) was “Non-toxic”. For the same compound, the MNTC at 24 h [7] was 25 µM.
For `Cc1c(C(=O)N/N=C/c2ccccc2O)no[n+]1[O-]`, the IC50 [1] was 246 µM, the solubility [8] was “Insoluble” and the inhibition (Glycine max [4]) was 37%. The NF-kappaB activity (% of TNF-alpha control) (HT-29 [9]) was 55%, the Activity (HT-29 [6]) was “Non-toxic” and the MNTC at 24 h [7] was 100 µM.
In the case of `Cc1[nH]cnc1C(=O)N/N=C/c1c(-c2ccccc2)no[n+]1[O-]`, the IC50 [1] is reported as > 400 µM, the inhibition (HT-29 [10]) is reported as 103% and the Activity (HT-29 [6]) is reported as “Non-toxic”. The MNTC at 24 h [7] was 200 µM.
With `Cc1[nH]cnc1C(=O)N/N=C/c1no[n+]([O-])c1C` the IC50 [1] was > 400 µM, the solubility [8] was “Insoluble” and the inhibition (Glycine max [4]) was 27%. The inhibition (HT-29 [11]) was 103%, the NF-kappaB activity (% of TNF-alpha control) (HT-29 [9]) was 126% and the Activity (HT-29 [6]) was “Non-toxic”. For the same compound, the MNTC at 24 h [7] was 100 µM.
For `O=c1c(O)c(-c2ccc(O)c(O)c2)oc2cc(O)cc(O)c12`, the inhibition (Glycine max [12]) was 35%.
